Screening results from PubChem BioAssay.
bCat KO growth = beta-catenin-lacking colon tumor cell growth suppression | HCT116 beta-catenin knockout viability, CellTiter-Glo, 60 h; active compounds read low | viability, % at 10 µM | 140,000 tested, 1.5% active;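 active = viability at or under a set limit, the compound median less 4 SD, cut at about 6% in these data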
L major viab = Leishmania major promastigote growth inhibition; Leishmania major promastigotes, resazurin fluorescence viability; inhibition, % at 10 µM; 200,000 tested, 9% active; in the data active = inhibition above about 50%;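 also: promastigotes grown with compound for 44 hours at 28 °C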
TNAP act hiacc = TNAP (human) activation, high acceptor; purified TNAP, CDP-star luminescence, 1 M DEA, 30 min; active compounds read high; 0 = EDTA background, 1 = DMSO-only activity; activation factor at 20 µM; 200,000 tested, under 10 active;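 active = activation factor at least 2 at 20 µM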
Target sequence (P05186 whole entry, looked up): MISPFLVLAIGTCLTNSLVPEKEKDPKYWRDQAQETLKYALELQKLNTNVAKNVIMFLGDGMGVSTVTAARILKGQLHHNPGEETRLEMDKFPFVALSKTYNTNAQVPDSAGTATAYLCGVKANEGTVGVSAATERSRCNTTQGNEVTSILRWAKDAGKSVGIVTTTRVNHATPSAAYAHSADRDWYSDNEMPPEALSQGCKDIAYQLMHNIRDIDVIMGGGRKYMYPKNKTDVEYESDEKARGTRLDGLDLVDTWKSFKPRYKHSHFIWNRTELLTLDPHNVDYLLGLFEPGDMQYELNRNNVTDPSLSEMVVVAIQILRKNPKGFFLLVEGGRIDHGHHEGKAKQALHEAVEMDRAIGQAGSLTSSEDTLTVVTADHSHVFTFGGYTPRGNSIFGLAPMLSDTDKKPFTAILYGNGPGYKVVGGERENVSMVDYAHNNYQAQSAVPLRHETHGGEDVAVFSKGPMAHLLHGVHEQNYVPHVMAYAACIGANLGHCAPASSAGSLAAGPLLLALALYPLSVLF
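Assay system: human TNAP; Input: enzyme diluted 1/800 final; Reagent: CDP-star luminogenic substrate at 100 µM final; Timing: 30 min, room temperature; Signal: luminescence; Evaluation: TNAP activation factor scaled between EDTA and DMSO control wells.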
PTEN del growth = growth suppressors of cells with PTEN tumor suppressor deletion | HCT116 PTEN-null viability, CellTiter-Glo, 60 h; active compounds read low | viability, % at 10 µM | 140,000 tested, 1.2% active | AID 827;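 active = viability at or below a set limit, 4 SD under the median of all tested compounds, cut at about 3.7% in these data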;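 also: PTEN knockout HCT116 line with beta catenin targeted HCT116 as companion control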
TNAP inh hi DEA = TNAP (human) inhibition, high acceptor. inhibition, % at 20 µM. 200,000 tested, 0.03% active. purified TNAP, CDP-star luminescence, 1 M DEA;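 active = over 50% inhibition of tissue-nonspecific alkaline phosphatase at 20 µM in the single-dose screen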
TNAP inh no acc = blocks human TNAP activity with no phosphate acceptor present; inhibition, % at 20 µM; P05186; AID 1012; purified TNAP, CDP-star luminescence, 30 min; 200,000 tested, 0.26% active;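 active = tissue-nonspecific alkaline phosphatase inhibition above about 50% at 20 µM in the single-dose screen, limit read from the data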
Hits are given with their value; - = inactive; . = no result given. In the library only some 9.6% were active in any assay of this set; here they are far more common.

SMILES	bCat KO growth	L major viab	TNAP act hiacc	PTEN del growth	TNAP inh hi DEA	TNAP inh no acc
Cc1cc(C)nc(NC(=O)C2c3ccccc3Oc3ccccc32)n1	.	-	-	.	-	-
O=C(Nc1cccc(NC(=O)C2CCCO2)c1)c1ccco1 (stereo unspecified)	.	-	-	.	-	-
CSc1ccc(C2NC(=O)c3c(sc4c3CCN(C)C4)N2)cc1 (stereo unspecified)	-	-	-	-	-	-
Cc1[nH]n(-c2ccccc2)c(=O)c1C(c1cccc([N+](=O)[O-])c1)c1c(C)[nH]n(-c2ccccc2)c1=O	-	-	-	-	-	-
COc1cc(/C=N/NC(=O)c2ccncc2)ccc1OCc1cnc(Cl)s1	.	-	-	.	-	-
O=C(COC(=O)/C=C/c1nc2ccccc2s1)Nc1cccc(Cl)c1Cl	-	59	-	-	-	-
Cc1cc(NC(=S)NC(=O)c2ccccc2)ccc1-c1cc2ccccc2oc1=O	-	-	-	-	-	-
CCC(C)NC(=O)c1ccccc1NC(=O)C1COc2ccccc2O1 (stereo unspecified)	.	-	-	.	-	-
Cc1ccccc1NC(=O)CN1C(=S)NC(C)(C)CC1C (stereo unspecified)	-	53	-	-	-	-
COCCCNC(=S)NCCNc1nc2c(C)c(C)ccc2cc1C#N	.	-	-	.	-	-
Cc1nn(-c2nnc(NCc3ccccc3)nn2)c(C)c1Br	-	84.3	-	-	-	-
Cc1cc(C)cc(OCC(=O)OC/C(O)=C(\C#N)c2nc3ccccc3[nH]2)c1	3.9	-	-	-	-	-
CNc1nc(C)nc(-n2nc(C)cc2C)n1	-	-	-	-	-	-
Cc1ccnc(SCc2cc(=O)c(OC(=O)c3ccco3)co2)n1	-	-	-	-	-	-
COc1ccc(C(F)(F)F)cc1N/C=C\c1nnnn1-c1ccccc1	-	-	-	-	-	-
COC(=O)C(C)NC(=O)C12CC3CC(CC(C3)C1)C2 (stereo unspecified)	-	-	-	-	-	-
COc1ccc(C(=O)Oc2c(CN3CCOCC3)cc(Cl)c3cccnc23)cc1OC	.	96.6	.	.	.	.
S=C(NC1CCCC1)N1CCN(c2ccc(Cl)cc2)CC1	.	-	-	.	-	-
CNC(=S)N(CCc1c(C)[nH]c2ccc(OC)cc12)Cc1cccnc1	.	-	-	.	-	-
CCOc1c(Cl)cc(CNCC(C)C)cc1Cl	-	68	.	-	.	.
CCCCC(=O)Nc1ccc(C(=O)Nc2ccc(S(=O)(=O)Nc3nccc(C)n3)cc2)cc1	-	78	-	-	-	-
CCN1C(=O)/C(=C2/C(=O)N3c4c(cc(OC(C)=O)cc42)C(C)=CC3(C)C)SC1=S	-	78	-	-	-	-
COc1ccc(NC(=O)C(c2cc3c(cc2[N+](=O)[O-])OCO3)N(C)c2ccccc2)cc1 (stereo unspecified)	-	81	-	-	-	-
Cc1cccc(NC(=S)N2CCN(S(=O)(=O)c3cccc(F)c3)CC2)c1	.	-	-	.	-	-
COCC(C)n1c(SCc2ccc(OC)c(F)c2)nc2ccccc2c1=O (stereo unspecified)	.	100.3	-	.	-	-
SMILES	bCat KO growth	L major viab	TNAP act hiacc	PTEN del growth	TNAP inh hi DEA	TNAP inh no acc
COc1ccc(NC2(c3ccc(Cl)cc3)C(=O)c3ccccc3C2=O)cc1	-	-	-	-	-	-
CC(CCc1ccccc1)NC(=O)COc1ccc(S(=O)(=O)N2CCOCC2)cc1[N+](=O)[O-] (stereo unspecified)	-	-	-	-	-	-
COC(=O)c1c(NC(NC(=O)C(C)C)C(Cl)(Cl)Cl)sc2c1CCC2 (stereo unspecified)	-	53	-	-	-	-
O=CN1CCN(C(=O)c2ccc([N+](=O)[O-])cc2)CC1	-	-	-	-	-	-
CCCc1nc(SCC(=O)N2CCCc3ccccc32)c2c(=O)n(C)c(=O)n(C)c2n1	-	-	-	-	-	-
COCCOC(=O)c1c(NC(=O)CN2CCCc3ccccc32)sc(C(N)=O)c1C	-	-	-	-	-	-
Cc1ccccc1N1CCN(C(=O)c2ccccc2NC(=O)c2ccccc2C(=O)O)CC1	.	-	-	.	-	-
NC(N)=Nc1nc(-c2ccccc2)c2ccccc2n1	.	98	-	.	-	-
O=c1c2ccccc2nc(SCCN2CCOCC2)n1CCc1ccccc1	.	-	-	.	-	-
COc1cc(C(c2c(C)[nH][nH]c2=O)c2c(C)[nH][nH]c2=O)ccc1OCc1ccc([N+](=O)[O-])cc1	-	98	-	-	-	-
CCc1cc(=O)[nH]c(SCc2ccc(C)cc2)n1	.	-	-	.	-	-
Cc1ccc(C(c2nnnn2C2CCCC2)N2CCN(c3nc4ccccc4s3)CC2)cc1 (stereo unspecified)	.	95	.	.	.	.
COc1cccc(CNC(=O)CCC2CCCN(C(=O)CCC(F)(F)F)C2)c1 (stereo unspecified)	.	-	-	.	-	-
CCN(CC)CCN(Cc1cc2ccc(C)cc2[nH]c1=O)C(=O)Nc1ccc(Cl)cc1	.	63	-	.	-	-
COc1ccc2c(Cl)c(C(=O)NCCCn3ccnc3)sc2c1	-	100	-	-	-	-
CCOc1ccc(C(=O)Nc2ccc(-c3cc4ccccc4oc3=O)c(C)c2)cc1[N+](=O)[O-]	-	56	-	-	-	-
COc1cc(SC)ccc1C(=O)Nc1nccs1	.	-	-	.	-	-
CC(C)(C)C(=O)/C(=C/c1ccncc1)n1cncn1	.	100	-	.	-	-
COc1ccc(-c2cc(C(=O)O)c3sc(N4CCCCC4)nc3n2)cc1OC	-	51.8	-	-	-	-
O=C(Nc1ccc(Cl)cc1)/C(=C/c1ccc([N+](=O)[O-])cc1)c1nc2ccccc2s1	.	100	-	.	-	-
O=C(NCc1ccccc1Cl)c1ccccc1CCc1ccccc1	-	54	-	-	-	-
OC(CNCc1cccc(Cl)c1)c1ccccc1 (stereo unspecified)	.	-	-	.	-	-
CCOC(=O)Cn1c(=O)oc2cc(S(=O)(=O)N3CCc4ccccc43)ccc21	-	60	-	-	-	-
CSc1ccc(S(=O)(=O)N2CCN(Cc3ccc4c(c3)OCO4)CC2)cc1	-	82	-	-	-	-
CCOC(=O)C1=C(c2ccccc2)Nc2ncnn2C1c1cc(OC)cc(OC)c1OC (stereo unspecified)	-	92	-	-	-	-
SMILES	bCat KO growth	L major viab	TNAP act hiacc	PTEN del growth	TNAP inh hi DEA	TNAP inh no acc
CC(C)(C)NCCOCCOc1ccccc1-c1ccccc1	-	-	-	-	-	-
C=CCNC(=O)COc1ccc(N(C)S(=O)(=O)c2ccc(NC(C)=O)cc2)cc1	.	-	-	.	-	-
COc1cc(C(=O)Nc2cccc(-c3nnc(-c4ccco4)o3)c2)ccc1OC(C)=O	.	-	-	.	-	-
Cc1ccc(S(=O)(=O)N(C)C)cc1NC(=O)C(C)Sc1ccccc1 (stereo unspecified)	.	-	-	.	-	-
O=C(NC1CCCCC1)C(c1ccc(O)c(O)c1)N(C(=O)Cn1nnc2ccccc21)c1cccc(O)c1 (stereo unspecified)	.	-	-	.	-	51
CC(C)OCCCNC(=O)CCC(=O)NNc1nc2ccccc2c2nc(-c3ccccc3)nn12	-	-	-	-	-	-
O=C(CN(c1cccc(C(F)(F)F)c1)S(=O)(=O)c1ccc(Cl)c([N+](=O)[O-])c1)NCc1ccccc1	-	63.5	-	-	-	-
Clc1ccc2c(N/N=C/c3cccnc3)ccnc2c1	.	100	-	.	-	-
COc1cccc(-c2cc(C(=O)NCCCn3ccnc3)no2)c1	-	96	-	-	-	-
COc1ccc(C(=O)COC(=O)C2CCCN2C(=O)C23CC4CC(CC(C4)C2)C3)cc1 (stereo unspecified)	-	55	-	-	-	-
